Laboratory results published in ChEMBL document CHEMBL4152234, “Aminobenzothiazole derivatives stabilize the thermolabile p53 cancer mutant Y220C and show anticancer activity in p53-Y220C cell lines” (Eur J Med Chem, 2018).

Legend:
Assay type in all cases: cell-based
[1] = target: T1, Cellular tumor antigen p53 (Homo sapiens, UniProt P04637); experiment: Activation of p53 in human NUGC4 cells assessed as change in TADA3 mRNA level at 60 uM after 18 hrs by RT-PCR method relative to control; conditions: read-out: FC
[2] = test system: Cellular tumor antigen p53 (Homo sapiens), P04637 [Y220C]; experiment: Activation of p53 Y220C mutant in human NUGC3 cells assessed as change in STAT1 mRNA level at 60 uM after 18 hrs by RT-PCR method relative to control
In short: (§1)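 p53 signalling qPCR array covering 84 p53 pathway genes. Cells were exposed for 18 h, and compound and control wells both held 0.5% DMSO. Total RNA was extracted and purified. Fold-changes were calculated by the ΔΔCt method against the untreated sample, with β2-microglobulin (B2M) as the housekeeping gene. Each cell line was run in two independent biological replicates.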

[3] = target: T1, Cellular tumor antigen p53; experiment: Activation of p53 in human NUGC4 cells assessed as change in BCL2A1 mRNA level at 60 uM after 18 hrs by RT-PCR method relative to control; conditions: read-out: FC; in short: as §1
[4] = test system: Cellular tumor antigen p53 (Homo sapiens), P04637 [Y220C]; experiment: Activation of p53 Y220C mutant in human NUGC3 cells assessed as change in IGF1R mRNA level at 60 uM after 18 hrs by RT-PCR method relative to control
In short: (§2)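 p53 signalling qPCR array covering 84 genes. Cells were exposed for 18 h, with 0.5% DMSO in both compound and control samples. Total RNA was extracted and purified. Fold-changes were calculated by ΔΔCt using β2-microglobulin (B2M) as the housekeeping gene. Two independent biological replicates were run per cell line.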

[5] = target: T1, Cellular tumor antigen p53; experiment: Activation of p53 in human NUGC4 cells assessed as change in KAT2B mRNA level at 60 uM after 18 hrs by RT-PCR method relative to control; conditions: read-out: FC
In short: (§3)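 p53 signaling qPCR array of 84 p53-pathway genes. Cells were treated in 6-well plates for 18 h with 0.5% DMSO in compound and control samples. Total RNA was extracted and fold-changes were obtained by the ΔΔCt method against untreated control, with β2-microglobulin (B2M) as housekeeping gene. Two independent biological replicates per cell line.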

[6] = target: T1, Cellular tumor antigen p53; experiment: Activation of p53 in human NUGC4 cells assessed as change in MLH1 mRNA level at 60 uM after 18 hrs by RT-PCR method relative to control; conditions: read-out: FC; in short: as §3
[7] = target: T1, Cellular tumor antigen p53; experiment: Activation of p53 in human NUGC4 cells assessed as change in CRADD mRNA level at 60 uM after 18 hrs by RT-PCR method relative to control; conditions: read-out: FC; in short: as §3
[8] = target: T1, Cellular tumor antigen p53; experiment: Activation of p53 in human NUGC4 cells assessed as change in ESR1 mRNA level at 60 uM after 18 hrs by RT-PCR method relative to control; conditions: read-out: FC; in short: as §3
[9] = test system: Cellular tumor antigen p53 (Homo sapiens), P04637 [Y220C]; experiment: Activation of p53 Y220C mutant in human NUGC3 cells assessed as change in NF1 mRNA level at 60 uM after 18 hrs by RT-PCR method relative to control; in short: as §1
[10] = target: T1, Cellular tumor antigen p53; experiment: Activation of p53 in human NUGC4 cells assessed as change in PPM1D mRNA level at 60 uM after 18 hrs by RT-PCR method relative to control; conditions: read-out: FC
[11] = target: T1, Cellular tumor antigen p53; experiment: Activation of p53 in human NUGC4 cells assessed as change in BRCA1 mRNA level at 60 uM after 18 hrs by RT-PCR method relative to control; conditions: read-out: FC; in short: as §3
[12] = test system: Cellular tumor antigen p53 (Homo sapiens), P04637 [Y220C]; experiment: Activation of p53 Y220C mutant in human NUGC3 cells assessed as change in APAF1 mRNA level at 60 uM after 18 hrs by RT-PCR method relative to control; in short: as §2
[13] = target: T1, Cellular tumor antigen p53; experiment: Activation of p53 in human NUGC4 cells assessed as change in CASP2 mRNA level at 60 uM after 18 hrs by RT-PCR method relative to control; conditions: read-out: FC; in short: as §3
[14] = test system: Cellular tumor antigen p53 (Homo sapiens), P04637 [Y220C]; experiment: Activation of p53 Y220C mutant in human NUGC3 cells assessed as change in CDK1 mRNA level at 60 uM after 18 hrs by RT-PCR method relative to control; in short: as §2
[15] = target: T1, Cellular tumor antigen p53; experiment: Activation of p53 in human NUGC4 cells assessed as change in ATR mRNA level at 60 uM after 18 hrs by RT-PCR method relative to control; conditions: read-out: FC; in short: as §1
[16] = target: T1, Cellular tumor antigen p53; experiment: Activation of p53 in human NUGC4 cells assessed as change in RB1 mRNA level at 60 uM after 18 hrs by RT-PCR method relative to control; conditions: read-out: FC
[17] = test system: Cellular tumor antigen p53 (Homo sapiens), P04637 [Y220C]; experiment: Activation of p53 Y220C mutant in human NUGC3 cells assessed as change in RB1 mRNA level at 60 uM after 18 hrs by RT-PCR method relative to control; in short: as §1
[18] = target: T1, Cellular tumor antigen p53; experiment: Activation of p53 in human NUGC4 cells assessed as change in MSH2 mRNA level at 60 uM after 18 hrs by RT-PCR method relative to control; conditions: read-out: FC; in short: as §3
[19] = test system: Cellular tumor antigen p53 (Homo sapiens), P04637 [Y220C]; experiment: Activation of p53 Y220C mutant in human NUGC3 cells assessed as change in TADA3 mRNA level at 60 uM after 18 hrs by RT-PCR method relative to control; in short: as §1
[20] = target: T1, Cellular tumor antigen p53; experiment: Activation of p53 in human NUGC4 cells assessed as change in PRKCA mRNA level at 60 uM after 18 hrs by RT-PCR method relative to control; conditions: read-out: FC
[21] = test system: Cellular tumor antigen p53 (Homo sapiens), P04637 [Y220C]; experiment: Activation of p53 Y220C mutant in human NUGC3 cells assessed as change in NFKB1 mRNA level at 60 uM after 18 hrs by RT-PCR method relative to control; in short: as §1
[22] = test system: Cellular tumor antigen p53 (Homo sapiens), P04637 [Y220C]; experiment: Activation of p53 Y220C mutant in human NUGC3 cells assessed as change in TSC1 mRNA level at 60 uM after 18 hrs by RT-PCR method relative to control; in short: as §1
[23] = test system: Cellular tumor antigen p53 (Homo sapiens), P04637 [Y220C]; experiment: Activation of p53 Y220C mutant in human NUGC3 cells assessed as change in IL6 mRNA level at 60 uM after 18 hrs by RT-PCR method relative to control; in short: as §1
[24] = test system: Cellular tumor antigen p53 (Homo sapiens), P04637 [Y220C]; experiment: Activation of p53 Y220C mutant in human NUGC3 cells assessed as change in RPRM mRNA level at 60 uM after 18 hrs by RT-PCR method relative to control; in short: as §1
[25] = test system: Cellular tumor antigen p53 (Homo sapiens), P04637 [Y220C]; experiment: Activation of p53 Y220C mutant in human NUGC3 cells assessed as change in ADGRB1 mRNA level at 60 uM after 18 hrs by RT-PCR method relative to control; in short: as §2
[26] = test system: Cellular tumor antigen p53 (Homo sapiens), P04637 [Y220C]; experiment: Activation of p53 Y220C mutant in human NUGC3 cells assessed as change in KAT2B mRNA level at 60 uM after 18 hrs by RT-PCR method relative to control; in short: as §1
[27] = target: T1, Cellular tumor antigen p53; experiment: Activation of p53 in human NUGC4 cells assessed as change in CHEK1 mRNA level at 60 uM after 18 hrs by RT-PCR method relative to control; conditions: read-out: FC; in short: as §3
[28] = target: T1, Cellular tumor antigen p53; experiment: Activation of p53 in human NUGC4 cells assessed as change in ADGRB1 mRNA level at 60 uM after 18 hrs by RT-PCR method relative to control; conditions: read-out: FC; in short: as §1
[29] = target: T1, Cellular tumor antigen p53; experiment: Activation of p53 in human NUGC4 cells assessed as change in CDC25C mRNA level at 60 uM after 18 hrs by RT-PCR method relative to control; conditions: read-out: FC; in short: as §3

- fold induction at 60 µM [1]: 1
- fold change (FC) [2]: 0.8
- fold induction at 60 µM [3]: 6.1
- fold change (FC) [4]: 1.8
- fold induction at 60 µM [5]: 1
- fold induction at 60 µM [6]: 1
- fold induction at 60 µM [7]: 0.8
- fold induction at 60 µM [8]: 8.1
- fold change (FC) [9]: 1.4
- fold induction at 60 µM [10]: 0.9
- fold induction at 60 µM [11]: 0.7
- fold change (FC) [12]: 1.2
- fold induction at 60 µM [13]: 0.7
- fold change (FC) [14]: 1.5
- fold induction at 60 µM [15]: 0.9
- fold induction at 60 µM [16]: 0.8
- fold change (FC) [17]: 0.9
- fold induction at 60 µM [18]: 0.7
- fold change (FC) [19]: 0.8
- fold induction at 60 µM [20]: 1
- fold change (FC) [21]: 1.5
- fold change (FC) [22]: 1.3
- fold change (FC) [23]: 6.4
- fold change (FC) [24]: 1.4
- fold change (FC) [25]: 1.5
- fold change (FC) [26]: 0.8
- fold induction at 60 µM [27]: 0.7
- fold induction at 60 µM [28]: 2.9
- fold induction at 60 µM [29]: 0.9
SMILES: CCNC(=O)c1c(O)c(I)c(-n2cccc2)c2sc(N(CC)CC)nc12
